Source: PubChem BioAssay
NPY-Y1 antag – blocks the human neuropeptide Y Y1 receptor; HEK293-CNG Y1 cells, membrane potential fluorescence; NPY at EC95, then isoproterenol; inhibition, % at 3.6 µM; 200,000 tested, 1% active; AID 1040;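 active = inhibition above the campaign mean inhibition of all tested compounds plus 3 SD, cut at about 20% in these data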
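Test system – HEK293 Y1/CNG channel cell line · Also added – NPY agonist 25 nM, then isoproterenol 1 µM plus Ro 20-1724 25 µM · Compound dosing – one concentration, 3.6 µM, in 0.4% DMSO · Schedule – compound incubation 1 h at room temperature, readout 45 min post-stimulation · Technique – fluorescence, membrane potential probe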
NPY2 pot ag – potentiators or agonists of human neuropeptide Y receptor Y2; activation, % at 3.6 µM; P49146; AID 1359; 220,000 tested, 0.45% active; cells expressing NPY-Y2, potentiator/agonist read-out; in the data active = activation above about 27%;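 note: cells stimulated with NPY near EC25 plus isoproterenol at EC100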
Target sequence (P49146 whole entry, looked up): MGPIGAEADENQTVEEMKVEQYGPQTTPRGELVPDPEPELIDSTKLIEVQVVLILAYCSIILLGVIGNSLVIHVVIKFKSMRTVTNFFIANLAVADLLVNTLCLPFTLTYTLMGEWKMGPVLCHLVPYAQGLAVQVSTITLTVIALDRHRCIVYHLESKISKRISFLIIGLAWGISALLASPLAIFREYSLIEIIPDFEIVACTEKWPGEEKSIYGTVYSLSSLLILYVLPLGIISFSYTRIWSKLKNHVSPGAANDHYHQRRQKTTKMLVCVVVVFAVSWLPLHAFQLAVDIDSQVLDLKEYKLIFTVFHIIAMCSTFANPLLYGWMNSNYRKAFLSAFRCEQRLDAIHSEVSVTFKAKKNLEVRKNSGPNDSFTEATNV
PGE2 EP2 inh – inhibitors of human EP2 prostaglandin E2 receptor | P43116 | C6 glioma cells expressing human EP2, cAMP TR-FRET; cells stimulated with saturating PGE2 | inhibition, % at 25 µM | 260,000 tested, 0.52% active | AID 1422;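 active = percent inhibition above 40 after rounding to a whole number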;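 note: rat C6 glioma host cells with rolipram phosphodiesterase inhibitor present; the protocol text gives 20 µM as final concentration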
NPY-Y1 PAM-ag – potentiates or activates human NPY-Y1 receptor | NPY-Y1 expressing cells, potentiator/agonist activation | activation, % at 3.6 µM | 220,000 tested, 0.37% active | P25929 | AID 1304; in the data active = activation above about 33%, passing the limit was not always enough;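 note: cells stimulated with NPY at EC10 then isoproterenol at EC100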
NPY Y2 blocker – blocks the human neuropeptide Y Y2 receptor; NPY-Y2 expressing cells, antagonist mode; inhibition, % at 2.7 µM; 140,000 tested, 0.99% active; AID 793; in the data active = inhibition above about 17%
EP2 mod – modulates human prostaglandin E2 receptor EP2 signaling | P43116 | EP2-expressing cells, cAMP HTRF FRET, PGE2 co-stimulation | induction, % at 25 µM | 260,000 tested, 0.83% active | AID 940;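 active = compounds whose cAMP rise, as percent of the full-agonist control response, exceeds 60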;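 note: rat C6 glioma line stably carrying human EP2 under a CMV promoter; the protocol text gives 20 µM as final concentration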
A number is an active result; - = inactive; . = not tested or not shown. A selection: hits, their analogues and other compounds. The true share with any hit is near 2.8%.

SMILES	NPY-Y1 antag	NPY2 pot ag	PGE2 EP2 inh	NPY-Y1 PAM-ag	NPY Y2 blocker	EP2 mod
Cc1cc(=O)[nH]c(SCc2nc3ccccc3c(=O)n2-c2ccccc2C)n1	-	-	-	-	.	-
CC1C[C@H]2CC(=O)[C@H]3CCCN4CCC[C@H]2[C@]34C1 (stereo partly drawn)	.	.	-	.	.	-
CCC1=C(C[C@H]2NCCc3cc(OC)c(OC)cc32)C[C@H]2c3ccccc3CCN2C1	.	.	52	.	.	-
COc1nc(C)c(CC(=O)N(CCN(C)C)C2CCN(C)CC2)c(OC)n1	.	.	-	.	.	-
O=C(CN1C2CCC1CC(O)(c1ccccn1)C2)Nc1ccc(Cl)cc1 (stereo not drawn)	.	.	.	.	.	-
CN(C)c1ccc(/C=C/C=C/c2sc3ccccc3[n+]2C)cc1	.	-	46	-	.	-
C[C@]12CC[C@H](O)C[C@@H]1CC[C@H]1[C@H]2CC[C@@]2(C)[C@H](C3=CC(=O)OC3)[C@H](O)C[C@]12O	.	.	43	.	.	-
CC(c1cccc(F)c1)n1cc(C(=O)NC2CCCC2)nn1 (stereo not drawn)	.	.	-	.	.	-
CC(Cc1ccc(O)cc1)NCC(O)c1cc(O)cc(O)c1 (stereo not drawn)	.	.	-	.	.	82
CCN(CC)S(=O)(=O)c1ccc(NN=C(C#N)C#N)cc1	-	-	-	-	-	-
Cc1ccc2scc(CC(=O)N(C)CCN(C)C)c2c1	.	.	-	.	.	-
COc1ccccc1CN(CCN(C)C)C(=O)Cc1c(C)[nH]c2c(C)cccc12	.	.	-	.	.	-
CC(=O)OC1CC[C@@]2(C)C(CCC3C2CC[C@]2(C)C(C4=CC(=O)OC4)C(OC(C)=O)CC32O)C1 (stereo partly drawn)	.	.	-	.	.	-
Cc1ccc(OP(=O)(Oc2ccc(C)cc2)N2C=Cc3ccccc3[C@H]2C#N)cc1	.	.	42	.	.	-
CC(C)[C@H]1CN(Cc2ccccc2F)CCN1C(=O)Cc1n[nH]c(=O)c2ccccc12	.	.	.	.	.	-
C=Cn1cc(CN(CCc2ccccc2)Cc2cccs2)c(C)n1	.	.	-	.	.	69
CCC(=O)c1cn(Cc2ccccc2F)c2ccccc12	.	.	-	.	.	-
CC[n+]1c(/C=C/C=C/c2ccc(N(C)C)cc2)sc2ccccc21	.	-	115	-	.	-
CCCNC(=O)c1c(N)n(CC2CCCO2)c2nc3ccccc3nc12 (stereo not drawn)	-	-	-	-	-	-
c1cncc(C2NCCc3ccccc32)c1 (stereo not drawn)	.	.	-	.	.	-
O=[As](O)(O)c1ccc(N=Nc2ccc([As](=O)(O)O)cc2)cc1	.	.	50	.	.	-
COc1cc2c(cc1OC)[C@@]13CCN4C=C5CCO[C@H]6CC(=O)N2[C@H]1[C@H]6[C@H]5C[C@H]43	.	.	53	.	.	-
C[C@@H]1O[C@H](O[C@H]2C[C@@H](O)[C@]3(CO)[C@@H]4[C@@H](O)C[C@]5(C)[C@@H](C6=CC(=O)OC6)CC[C@@]5(O)[C@H]4CC[C@@]3(O)C2)[C@@H](O)[C@H](O)[C@H]1O	.	.	42	.	.	-
Nc1nc(N)c(N=Nc2ccc([As](=O)(O)O)cc2)c(=O)[nH]1	.	.	42	.	.	-
O=c1cc(CN2CC=C(c3ccccc3)CC2)c2c(ccc3ccccc32)o1	-	64	-	70	-	-
SMILES	NPY-Y1 antag	NPY2 pot ag	PGE2 EP2 inh	NPY-Y1 PAM-ag	NPY Y2 blocker	EP2 mod
O=C(O)C[SH+]CC(=O)O.O=C(O)C[SH+]CC(=O)O.[Cu]	.	.	44	.	.	-
CC(C)OCCCNC(=O)c1c(N)n(CC2CCCO2)c2nc3ccccc3nc12 (stereo not drawn)	25	-	-	-	23	.
O=C(CN1CC=C(c2ccccc2)CC1)NC(=O)NCc1ccccc1	-	-	-	-	.	-
O.O.[NH-]C1(C(=O)O)CCCC1.[NH-]C1(C(=O)O)CCCC1.[Ni+2]	.	.	47	.	.	-
O=C(Nc1ccc([As](=O)(O)O)cc1)Nc1cccc(Cl)c1Cl	.	.	58	.	.	-
N#CC(C#N)=NNc1ccc(-n2ccc(C(F)(F)F)n2)cc1	.	68	-	55	.	-
C[C@@H]1O[C@@H](O[C@H]2C[C@@H](O)[C@]3(CO)[C@H]4[C@H](O)C[C@]5(C)[C@@H](C6COC(=O)C6)CC[C@]5(O)[C@@H]4CC[C@]3(O)C2)[C@H](O)[C@H](O)[C@H]1O (stereo partly drawn)	46	-	-	-	24	-
O=C1/C(=C\c2ccc(Cl)cc2)N2CCC1CC2	.	.	-	.	.	-
C1=CC2CCC(C1)N2CCN1C2C=CCC1CC2	.	.	-	.	.	-
Clc1cc(I)cc(Cl)c1NC1=NCCN1	.	.	-	.	.	-
CCOC(=O)C(C)N1C(=O)CN=C(c2ccc(OC)c(OC)c2)c2c1sc1c2CCCC1 (stereo not drawn)	.	.	-	.	.	-
CN1CCN(Cc2ccc(N)cc2)CC1	-	-	-	-	.	-
c1cc2c(c(NC3=NCCN3)c1)CCCC2	.	.	43	.	.	-
CN1CCN(Cc2cc(C(C)(C)C)c(O)c(C(C)(C)C)c2)CC1	-	51	-	77	-	-
Cc1csc(NC(=O)CN2C3CCC2CC(O)(c2nccn2C)C3)n1 (stereo not drawn)	.	.	.	.	.	-
CCCSc1nc2ccccc2c(=O)n1-c1ccccc1C	.	.	-	.	.	75
C[As+](C)(c1ccc(Br)c([N+](=O)[O-])c1)c1ccc(Br)c([N+](=O)[O-])c1.O=[N+]([O-])O	.	.	44	.	.	-
CN(C)c1ccc(/C=C/c2cc[n+](C)c3ccccc23)cc1	-	-	56	-	.	-
c1ccc(CCNCc2ccccc2)cc1	-	-	-	-	-	-
CC[n+]1c(/C=C/N(C)c2ccccc2)sc2ccc(Cl)cc21	-	-	-	-	-	-
C[C@@H]1O[C@H](OC2[C@@H](O)[C@H](O)C(O)[C@H](O)[C@H]2O)[C@@H](N)C[C@H]1N=C(N)C(=O)O (stereo partly drawn)	.	.	51	.	.	-
CN1CCN(c2ccc([N+](=O)[O-])cc2Cl)CC1	-	-	-	-	.	-
O=C(CN1C2CCC1CC(O)(c1ccccn1)C2)NC1CC1 (stereo not drawn)	.	.	.	.	.	-
O=[N+]([O-])c1ccc(N2CCNCC2)c2ncccc12	-	47	.	74	-	-
COc1ccc(C(=O)O[C@@H]2CC[C@@]3(C)[C@@H]4CC[C@@H]5[C@@]6(O)C[C@@H](O)[C@@]7(O)[C@@H](CN8C[C@H](C)CC[C@H]8[C@]7(C)O)[C@]6(O)C[C@@]53O[C@@]42O)cc1OC	.	.	45	.	.	-
O=[As](O)(O)c1ccc(N=Nc2ccc(O)cc2)cc1	.	-	-	-	.	-
